Results reported in ChEMBL document CHEMBL1142380, “Synthesis, in vitro characterization, and radiolabeling of reboxetine analogs as potential PET radioligands for imaging the norepinephrine transporter” (Bioorg Med Chem, 2008).

What was measured:
[1] = biological target: Sodium-dependent serotonin transporter (Homo sapiens, UniProt P31645); assay: Displacement of [3H]citalopram from human SERT expressed in HEK293 cells; assay type: cell-based
In short: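 Membranes from HEK-293 cells stably expressing hSERT, 30–70 µg protein, with [3H]citalopram. Buffer: 53 mM Tris, 126 mM NaCl, 5.3 mM KCl, pH 7.9. Incubated 2 h at room temperature. Competitor tested at 12 concentrations, 10^-13 to 10^-5 M, in triplicate. Ended by cold-buffer vacuum filtration on 0.3% PEI-soaked GF/B filters. Ki given as geometric mean of ≥3 separate assays.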

Homo sapiens [2] = species: Homo sapiens; assay: Selectivity ratio of Ki for human SERT to Ki for human NET
[3] = biological target: Sodium-dependent noradrenaline transporter (Homo sapiens, UniProt P23975); assay: Displacement of [3H]nisoxetine from human NET expressed in HEK293 cells; assay type: cell-based
Chain of Sodium-dependent noradrenaline transporter (P23975 whole entry): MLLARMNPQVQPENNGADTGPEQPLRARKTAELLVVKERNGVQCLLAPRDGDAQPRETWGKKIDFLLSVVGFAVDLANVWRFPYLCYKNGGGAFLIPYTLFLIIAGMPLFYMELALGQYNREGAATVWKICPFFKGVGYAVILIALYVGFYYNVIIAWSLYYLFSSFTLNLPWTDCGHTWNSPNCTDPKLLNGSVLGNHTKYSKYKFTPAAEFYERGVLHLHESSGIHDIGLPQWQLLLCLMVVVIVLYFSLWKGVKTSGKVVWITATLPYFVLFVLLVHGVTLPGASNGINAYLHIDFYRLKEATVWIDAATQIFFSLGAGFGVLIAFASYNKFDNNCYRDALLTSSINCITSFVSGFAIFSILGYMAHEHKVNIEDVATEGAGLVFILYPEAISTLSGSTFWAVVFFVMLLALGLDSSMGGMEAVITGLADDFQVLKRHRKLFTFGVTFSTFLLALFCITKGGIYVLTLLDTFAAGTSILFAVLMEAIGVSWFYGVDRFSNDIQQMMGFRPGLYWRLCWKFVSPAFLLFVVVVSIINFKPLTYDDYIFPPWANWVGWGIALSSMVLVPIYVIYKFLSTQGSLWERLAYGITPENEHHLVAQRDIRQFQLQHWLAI
In short: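 Membranes from HEK-293 cells stably expressing hNET (grown in DMEM, 10% FBS, Geneticin), 30–70 µg protein per tube, with [3H]nisoxetine. Buffer: 53 mM Tris, 320 mM NaCl, 5.3 mM KCl, pH 7.4 at 4 °C. Incubated 4 h at 4 °C. Competitor tested at 12 concentrations, 10^-13 to 10^-5 M, in triplicate. Filtered on PEI-soaked GF/B filters. Ki given as geometric mean of ≥3 assays.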

[4] = biological target: Sodium-dependent dopamine transporter (Homo sapiens, UniProt Q01959); assay: Displacement of [125I]RTI-55 from human DAT expressed in HEK-293 cells
Chain of Sodium-dependent dopamine transporter (Q01959 whole entry): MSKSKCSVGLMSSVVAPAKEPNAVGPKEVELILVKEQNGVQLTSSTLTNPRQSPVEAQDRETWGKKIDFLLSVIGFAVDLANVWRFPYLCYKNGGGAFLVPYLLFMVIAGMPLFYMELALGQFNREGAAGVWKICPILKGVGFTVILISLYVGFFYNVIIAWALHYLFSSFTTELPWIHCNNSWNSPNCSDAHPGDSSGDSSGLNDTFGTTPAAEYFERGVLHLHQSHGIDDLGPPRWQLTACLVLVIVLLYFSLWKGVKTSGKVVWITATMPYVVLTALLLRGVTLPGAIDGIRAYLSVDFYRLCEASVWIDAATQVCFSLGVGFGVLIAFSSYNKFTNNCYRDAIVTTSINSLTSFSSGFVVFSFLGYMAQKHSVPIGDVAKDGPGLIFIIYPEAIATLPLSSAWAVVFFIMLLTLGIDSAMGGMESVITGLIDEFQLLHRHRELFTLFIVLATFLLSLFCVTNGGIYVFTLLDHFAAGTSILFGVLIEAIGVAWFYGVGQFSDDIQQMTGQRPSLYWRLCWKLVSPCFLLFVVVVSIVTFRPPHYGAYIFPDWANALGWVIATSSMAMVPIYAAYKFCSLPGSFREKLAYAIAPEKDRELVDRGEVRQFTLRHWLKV

Homo sapiens [5] = species: Homo sapiens; assay: Selectivity ratio of Ki for human DAT to Ki for human NET

Chain of Sodium-dependent serotonin transporter (P31645 whole entry): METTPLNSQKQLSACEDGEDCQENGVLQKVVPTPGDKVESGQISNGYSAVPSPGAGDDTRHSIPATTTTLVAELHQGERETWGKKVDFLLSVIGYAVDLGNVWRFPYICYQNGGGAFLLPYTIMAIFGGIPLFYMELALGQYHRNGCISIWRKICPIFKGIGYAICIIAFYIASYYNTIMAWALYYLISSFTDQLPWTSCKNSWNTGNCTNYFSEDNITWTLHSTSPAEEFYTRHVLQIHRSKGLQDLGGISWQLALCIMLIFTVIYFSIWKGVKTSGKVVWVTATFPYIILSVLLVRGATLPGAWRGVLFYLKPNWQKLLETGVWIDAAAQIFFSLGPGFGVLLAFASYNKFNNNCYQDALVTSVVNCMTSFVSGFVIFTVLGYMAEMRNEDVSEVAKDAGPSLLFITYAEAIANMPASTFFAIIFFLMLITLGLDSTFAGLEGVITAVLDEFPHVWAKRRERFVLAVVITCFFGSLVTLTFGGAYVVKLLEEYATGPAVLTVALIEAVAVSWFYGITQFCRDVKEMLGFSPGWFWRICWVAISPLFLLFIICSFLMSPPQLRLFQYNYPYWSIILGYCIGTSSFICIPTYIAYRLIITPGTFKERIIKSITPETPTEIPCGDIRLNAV

Row | SMILES | Ki [1] | Ratio Ki (Homo sapiens [2]) | Ki [3] | Ki [4] | Ratio Ki (Homo sapiens [5])
1 | COc1ccccc1O[C@@H](c1ccccc1)[C@@H]1CNCCO1 | 185 nM | 195 | 0.95 nM | > 10000 nM | > 10000
2 | FCCCOc1ccccc1S[C@@H](c1ccccc1)[C@@H]1CNCCO1 | 121 nM | 100 | 1.21 nM | > 9000 nM | > 7000
3 | COC(=O)c1ccccc1O[C@@H](c1ccccc1)[C@@H]1CNCCO1 | 614 nM | 465 | 1.32 nM | > 3000 nM | > 2000
4 | COc1ccccc1S[C@@H](c1ccccc1)[C@@H]1CNCCO1 | 9.69 nM | 13 | 0.76 nM | > 4000 nM | > 4000
5 | CSc1ccccc1O[C@@H](c1ccccc1)[C@@H]1CNCCO1 | 90.9 nM | 44 | 2.06 nM | > 6000 nM | > 3000
6 | FCCOc1ccccc1S[C@@H](c1ccccc1)[C@@H]1CNCCO1 | 733 nM | 733 | 1 nM | > 10000 nM | > 10000
7 | COC(=O)c1ccccc1S[C@@H](c1ccccc1)[C@@H]1CNCCO1 | 498 nM | 369 | 1.35 nM | > 30000 nM | > 20000
